Results of several laboratories.
Lines come from different studies, so protocols differ.
Target: Mitogen-activated protein kinase kinase kinase 3 (MAP3K3, Homo sapiens, UniProt Q99759)
Sequence (Q99759 1-626, as in one of the studies): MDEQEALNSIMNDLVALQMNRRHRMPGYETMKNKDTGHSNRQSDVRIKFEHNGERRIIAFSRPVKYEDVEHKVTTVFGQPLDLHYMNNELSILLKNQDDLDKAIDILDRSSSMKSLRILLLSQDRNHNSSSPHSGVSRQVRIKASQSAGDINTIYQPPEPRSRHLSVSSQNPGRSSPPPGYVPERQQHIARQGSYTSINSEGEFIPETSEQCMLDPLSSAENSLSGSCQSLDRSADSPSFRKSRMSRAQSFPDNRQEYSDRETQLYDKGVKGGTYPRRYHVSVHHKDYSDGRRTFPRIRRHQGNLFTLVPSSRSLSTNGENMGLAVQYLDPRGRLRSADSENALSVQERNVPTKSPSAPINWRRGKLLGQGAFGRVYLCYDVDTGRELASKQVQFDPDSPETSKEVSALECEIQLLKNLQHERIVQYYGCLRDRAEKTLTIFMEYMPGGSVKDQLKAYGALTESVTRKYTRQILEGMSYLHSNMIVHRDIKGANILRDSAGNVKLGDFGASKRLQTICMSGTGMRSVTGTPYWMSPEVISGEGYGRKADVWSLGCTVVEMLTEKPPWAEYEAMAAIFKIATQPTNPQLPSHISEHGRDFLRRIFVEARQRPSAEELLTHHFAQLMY

C=CC(=O)N1CCC(C(=O)NCC(=O)N2CCN(c3nc(-c4cnc(N)nc4C(F)F)nc(N4CCOCC4)n3)CC2)CC1  remaining binding (binding, competition with immobilised ligand; 1 µM): 99%
Cc1cnc(Nc2ccc(C(=O)N3CCC(N4CCCC4)CC3)cc2)nc1-c1cc2ccccc2s1  remaining binding (binding, competition with immobilised ligand; 1 µM): 19%
O=C(O)[C@H]1[C@H](Cn2nnc3ccccc3c2=O)CC[C@@H]1C(=O)c1ccc(OCCC2CCOCC2)cc1  remaining binding (cell-free assay, competition with immobilised ligand; 1 µM): 100%
FC(F)(F)Oc1cccc(-c2cnc3ccc(-c4ccncc4)nn23)c1  remaining binding (cell-free assay, competition with immobilised ligand; 5 µM): 51%
Cc1cnn2ncc(-c3ccnc(N(C)C)n3)c2c1  remaining binding (binding; 1 µM): 47%
CS(=O)(=O)NCC[C@H](NC(=O)c1cncc2c1cnn2-c1ccc(F)cc1)c1ccnc(S(C)(=O)=O)c1  remaining binding (cell-free assay, competition with immobilised ligand; 1 µM): 100%
CN(CCCC(F)(F)F)c1nccc(-c2cnn3ncccc23)n1  remaining binding (binding; 1 µM): 99%
COc1cnc(Nc2cccc(S(N)(=O)=O)c2)nc1N1CCN(c2ccccc2)C(=O)C1  remaining binding (binding, competition with immobilised ligand; 1 µM): 84%
C[C@@H]1CCN(c2nccc(-c3cnn4ncccc34)n2)C1  remaining binding (binding; 1 µM): 80%
Nc1c(C(=O)NCc2ccc(C(=O)NCCCC3CCCCC3)cc2)cnn1-c1ccccc1  remaining binding (cell-free assay, competition with immobilised ligand; 0.1 µM): 100%
CC1CCCN1c1nccc(-c2cnn3ncccc23)n1 (stereo not shown)  remaining binding (binding; 1 µM): 97%
CN1CCN(c2cnc3c(C4CCN(C(=O)c5ccc(OC(F)(F)F)cc5N)CC4)ncnc3c2)CC1  remaining binding (cell-free assay, competition with immobilised ligand; 1 µM): 94%
F[C@@H]1CCN(c2nccc(-c3cnn4ncccc34)n2)C1  remaining binding (binding; 1 µM): 100%
O=C(NCCCN1CCOCC1)c1ccc(Nc2ncc(Cl)c(-c3ccc(Cl)s3)n2)cc1  remaining binding (binding, competition with immobilised ligand; 1 µM): 3.6%
O=C(N1CCS(=O)(=O)CC1)N1C[C@H](c2ccc(OC(F)(F)F)cc2)C[C@H](c2nc(C3CC3)no2)C1  remaining binding (cell-free assay, competition with immobilised ligand; 1 µM): 100%
C[C@@H](c1ccc(-n2cnc3c(N)ncnc32)cc1)N1CCc2nn(C)c(Cc3ccccc3)c2C1=O  remaining binding (binding, competition with immobilised ligand; 0.1 µM): 79%
CC(=O)Nc1c(C(C)=O)c(=O)n(C)c2nc(-c3ccc(Cl)cc3Cl)c(-c3ccc(Cl)cc3)cc12  remaining binding (cell-free assay, competition with immobilised ligand; 1 µM): 100%
CN(C)c1nccc(-c2cnc3ncccn23)n1  remaining binding (binding; 1 µM): 44%
CC(=O)N1CCC(c2ccc(C(=O)NC(=N)N)cc2C(F)(F)F)CC1  remaining binding (cell-free assay, competition with immobilised ligand; 1 µM): 90%
O=C(NCCCN1CCOCC1)c1ccc(Nc2nccc(-c3cc4ccccc4s3)n2)cc1  remaining binding (binding, competition with immobilised ligand; 1 µM): 65%
N[C@@H]1CCN(c2nccc(-c3cnn4ncccc34)n2)C1  remaining binding (binding; 1 µM): 100%
O=C(Nc1c[nH]nc1C(=O)NC1CCNCC1)c1cc(F)cc(F)c1  remaining binding (binding, competition with immobilised ligand; 1 µM): 89%
